Assay results taken from ChEMBL document CHEMBL5608193, “Discovery of bivalent small molecule degraders of cyclin-dependent kinase 7 (CDK7)” (Eur J Med Chem, 2024).
Activity calls are given as the source filed them. No cut-off for these calls is given here.

How the values were obtained:
[1] = target: von Hippel-Lindau disease tumor suppressor/Cyclin-dependent kinase 6 (Homo sapiens) (UniProt Q00534+P40337); assay: PROTAC activity at CDK6/VHL in human Jurkat cells assessed as degradation of CDK7 measured at 10 to 500 nM after 6 hrs incubation by Western blotting analysis; type: cell-based; settings: dose 10-500 nM
OVCAR-3 = assay: Antiproliferative activity against human OVCAR-3 cells assessed as cell viability measured after 72 hrs by CellTiter-Glo assay; type: functional, cell-based; settings: OVCAR-3, 72 h
Outline: (§1)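 Cells grown in RPMI 1640 with 10% heat-inactivated FBS and penicillin/streptomycin at 37 °C, 5% CO2, mycoplasma-negative. Seeded at 10^4/ml. Compounds dispensed digitally from 10 mM or 1 mM DMSO stocks, DMSO equalized, triplicate wells. After 72 h, CellTiter-Glo added for 10–15 min at room temperature and luminescence read.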

[2] = target: Cyclin-dependent kinase 7 (Homo sapiens) (UniProt P50613); assay: Induction of degradation of CDK7 in human […]-knockout Jurkat cells at 0.01 to 1 uM measured after 6 hrs incubation by immunoblot analysis; type: cell-based; settings: dose 0.01-1 µM
Outline: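 Parental and VHL-knockout Jurkat cells treated with degrader for 6 h, then CDK7 western blot (RIPA lysis, 4–20% SDS-PAGE, β-actin control, infrared detection).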

[3] = target: T1, von Hippel-Lindau disease tumor suppressor/Cyclin-dependent kinase 7 (Homo sapiens) (UniProt P50613+P40337); assay: PROTAC activity at CDK7/VHL in human SU-DHL-5 cells assessed as degradation of CDK7 at 0.1 to 5 uM measured after 6 hrs incubation by immunoblot analysis; type: cell-based; settings: dose 0.1-5 µM
[4] = Half life in male CD1 mouse at 3 mg/kg, IV measured upto 24 hrs by LC-MS/MS-39 analysis; type: ADME, organism-based; settings: in vivo
Outline: (§2)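 Three male CD1 mice given a single 3 mg/kg intravenous dose. Plasma prepared on ice by centrifugation (2000 g, 5 min, 4 °C) within 15 min, held at about −70 °C. Acetonitrile precipitation, then LC-MS/MS quantitation. Mean ± SD, n=3.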

[5] = Half life in male CD1 mouse at 10 mg/kg, IP measured upto 24 hrs by LC-MS/MS-39 analysis; type: ADME, organism-based; settings: in vivo
Outline: (§3)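 Male CD1 mice, n=3, one 10 mg/kg intraperitoneal dose. Blood sampled at 0, 0.25, 0.5, 1, 2, 4, 6, 8 and 24 h. Kept on wet ice and spun to plasma (2000 g, 5 min, 4 °C) within 15 min, stored at about −70 °C. Protein precipitation with acetonitrile, then LC-MS/MS. Values are mean ± SD of three mice.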

[6] = target: T1, von Hippel-Lindau disease tumor suppressor/Cyclin-dependent kinase 7 (Homo sapiens); assay: PROTAC activity at CDK7/VHL in human Jurkat cells assessed as degradation of CDK7 in presence of 10 uM (S,R,S)-AHPC-me at 0.1 uM measured after 6 hrs incubation by immunoblot analysis; type: cell-based
Outline: (§4)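 Jurkat cells pretreated 2 h with MG132, MLN-4924, YKL-5–167 or a VHL ligand, then given degrader for 6 h. CDK7 immunoblotted: RIPA lysis, SDS-PAGE, anti-CDK7 1:1000, IRDye secondaries.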

[7] = target: T1, von Hippel-Lindau disease tumor suppressor/Cyclin-dependent kinase 7 (Homo sapiens); assay: PROTAC activity at CDK7/VHL in human Jurkat cells assessed as degradation of Cyclin H measured at 0.1 to 5 uM after 6 hrs incubation by Western blotting analysis; type: cell-based; settings: dose 0.1-5 µM
Outline: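 Jurkat and OVCAR3 cells treated 6 h across a concentration series. Blots probed for CDK7, MAT1 (1:1000) and Cyclin H (1:1000) overnight at 4 °C, with β-actin control and IRDye secondaries.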

[8] = target: von Hippel-Lindau disease tumor suppressor/Cyclin-dependent kinase 9 (Homo sapiens) (UniProt P50750+P40337); assay: PROTAC activity at CDK9/VHL in human Jurkat cells assessed as degradation of CDK7 measured at 10 to 500 nM after 6 hrs incubation by Western blotting analysis; type: cell-based; settings: dose 10-500 nM
[9] = Cmax in male CD1 mouse at 10 mg/kg, IP measured upto 24 hrs by LC-MS/MS-39 analysis; type: ADME, organism-based; settings: in vivo; outline: as §3
[10] = target: von Hippel-Lindau disease tumor suppressor/Cyclin-dependent kinase 2 (Homo sapiens) (UniProt P24941+P40337); assay: PROTAC activity at CDK2/VHL in human Jurkat cells assessed as degradation of CDK7 measured at 10 to 500 nM after 6 hrs incubation by Western blotting analysis; type: cell-based; settings: dose 10-500 nM
[11] = Observed clearance in male CD1 mouse at 3 mg/kg, IV measured upto 24 hrs by LC-MS/MS-39 analysis; type: ADME, organism-based; settings: in vivo; outline: as §2
SU-DHL-5 = assay: Antiproliferative activity against human SU-DHL-5 cells assessed as cell viability measured after 72 hrs by CellTiter-Glo assay; type: functional, cell-based; settings: SU-DHL-5, 72 h; outline: as §1
[12] = Tmax in male CD1 mouse at 3 mg/kg, IV measured upto 24 hrs by LC-MS/MS-39 analysis; type: ADME, organism-based; settings: in vivo; outline: as §2
[13] = Cmax in male CD1 mouse at 3 mg/kg, IV measured upto 24 hrs by LC-MS/MS-39 analysis; type: ADME, organism-based; settings: in vivo; outline: as §2
[14] = target: T1, von Hippel-Lindau disease tumor suppressor/Cyclin-dependent kinase 7 (Homo sapiens); assay: PROTAC activity at CDK7/VHL in human MOLT-4 cells assessed as degradation of CDK7 at 0.1 to 5 uM measured after 6 hrs incubation by immunoblot analysis; type: cell-based; settings: dose 0.1-5 µM
[15] = target: T1, von Hippel-Lindau disease tumor suppressor/Cyclin-dependent kinase 7 (Homo sapiens); assay: PROTAC activity at CDK7/VHL in human Jurkat cells assessed as degradation of CDK7 in presence of 10 uM YKL-5-167 at 0.1 uM measured after 6 hrs incubation by immunoblot analysis; type: cell-based; outline: as §4
[16] = target: T1, von Hippel-Lindau disease tumor suppressor/Cyclin-dependent kinase 7 (Homo sapiens); assay: PROTAC activity at CDK7/VHL in human OVCAR-3 cells assessed as degradation of CDK7 at 0.1 to 5 uM measured after 6 hrs incubation by immunoblot analysis; type: cell-based; settings: dose 0.1-5 µM
[17] = Observed clearance in male CD1 mouse at 10 mg/kg, IP measured upto 24 hrs by LC-MS/MS-39 analysis; type: ADME, organism-based; settings: in vivo; outline: as §3
[18] = Observed volume of distribution at steady state in male CD1 mouse at 3 mg/kg, IV measured upto 24 hrs by LC-MS/MS-39 analysis; type: ADME, organism-based; settings: in vivo, read-out: Vdss; outline: as §2
[19] = target: T1, von Hippel-Lindau disease tumor suppressor/Cyclin-dependent kinase 7 (Homo sapiens); assay: PROTAC activity at CDK7/VHL in human Jurkat cells assessed as degradation of CDK7 at 0.1 uM measured after 16 hrs incubation by immunoblot analysis relative to control; type: cell-based
Outline: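 Jurkat cells given VHL-recruiting compounds at 0.1 or 1 μM for 16 h. RIPA lysis, BCA normalization, 4–20% SDS-PAGE, nitrocellulose transfer. CDK7 (1:1000) and β-actin probed overnight at 4 °C, IRDye secondaries, Odyssey detection. Quantified against control, mean ± SEM from three independent biological replicates.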

Jurkat = assay: Antiproliferative activity against human Jurkat cells assessed as cell viability measured after 72 hrs by CellTiter-Glo assay; type: functional, cell-based; outline: as §1
MOLT-4 = assay: Antiproliferative activity against human MOLT-4 cells assessed as cell viability measured after 72 hrs by CellTiter-Glo assay; type: functional, cell-based; settings: MOLT-4, 72 h; outline: as §1
[20] = target: von Hippel-Lindau disease tumor suppressor/Cyclin-dependent kinase 1 (Homo sapiens) (UniProt P06493+P40337); assay: PROTAC activity at CDK1/VHL in human Jurkat cells assessed as degradation of CDK7 measured at 10 to 500 nM after 6 hrs incubation by Western blotting analysis; type: cell-based; settings: dose 10-500 nM

With `Cc1ncsc1-c1ccc([C@H](C)NC(=O)[C@@H]2C[C@@H](O)CN2C(=O)[C@@H](NC(=O)CCCC#Cc2ccc(C(=O)Nc3n[nH]c4c3CN(C(=O)N[C@H](CN(C)C)c3ccccc3)C4(C)C)cc2)C(C)(C)C)cc1` the Activity [1] was “inactive”, the IC50 (OVCAR-3) was 780 nM and the Activity [2] was “inactive”. For the same compound, the Activity [3] was “Dose-Dependent Effect”, the t1/2 [4] was 3.76 h and the t1/2 [5] was 2.82 h. The Activity [6] was “inactive”, the Activity [7] was “Active” and the Activity [8] was “inactive”. The Cmax [9] was 3.39 µM, the Activity [10] was “inactive” and the clearance [11] was 8.3 mL/min/kg. For the same compound, the IC50 (SU-DHL-5) was 52 nM, the Tmax [12] was 4.98 min and the Cmax [13] was 17.1 µM. For the same compound, the Activity [14] was “Dose-Dependent Effect”, the Activity [15] was “inactive” and the Activity [16] was “Dose-Dependent Effect”. It also gave a CL/F [17] of 8.7 mL/min/kg, a Vd [18] of 0.345 L/kg and an Activity [19] of 95%. The IC50 (Jurkat) was 160 nM, the IC50 (MOLT-4) was 89 nM and the Activity [20] was “inactive”.
